From ChEMBL document CHEMBL3867462, “Synthesis and in vitro antikinetoplastid activity of polyamine-hydroxybenzotriazole conjugates” (Bioorg Med Chem, 2017)

What was measured:
Leishmania donovani [1] = assay: Antileishmanial against of Leishmania donovani LV9 intramacrophage amastigotes infected in mouse RAW 264.7 cells after 48 hrs by SYBR1 green-based qPCR analysis; type: functional, cell-based; conditions: LV9, RAW264.7, 48 h
[2] = system: Trypanosoma brucei gambiense; assay: Antitrypanosomal against bloostream forms of Trypanosoma brucei gambiense FeoITMAP/1893 trypomastigotes after 72 hrs in the dark by resazurin assay; type: functional; conditions: FeoITMAP/1893, 72 h
In short: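 Bloodstream trypanosomes were seeded at 4×10⁴/mL with compound dilutions in supplemented medium containing NaHCO3, hypoxanthine, bathocuproine, thymidine and 2-mercaptoethanol. Incubation was 72 h.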

[3] = Cytotoxicity against mouse RAW264.7 cells assessed as cell growth inhibition after 72 hrs by Alamar blue dye-based assay; type: toxicity
In short: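 RAW 264.7 cells in DMEM with 10% heat-inactivated FBS were seeded at 5×10³ cells/well and incubated 24 h at 37 °C, 5% CO2. The medium was then replaced with fresh DMEM containing compound.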

Leishmania donovani [4] = assay: Antileishmanial against of Leishmania donovani LV9 axenic amastigotes after 72 hrs by SYBR1 green-based qPCR analysis; type: functional; conditions: LV9, 72 h
In short: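 Axenic amastigotes were grown at 37 °C under 5% CO2, in medium at pH 5.5 containing glucose, glutamine, trypticase peptone, haemin and 20% FBS. Parasite load was read by SYBR green I fluorescence in a qPCR instrument and converted against a standard range of known parasite densities.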

[5] = Selectivity index, ratio of CC50 for mouse RAW 264.7 cells to IC50 for Trypanosoma brucei gambiense FeoITMAP/1893 trypomastigotes; type: functional
In short: (§1)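 Selectivity index is the CC50 on RAW 264.7 cells divided by the IC50 on the parasite.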

[6] = Selectivity index, ratio of CC50 for mouse RAW 264.7 cells to IC50 for Leishmania donovani LV9 axenic amastigotes; type: functional; in short: as §1
[7] = Selectivity index, ratio of CC50 for mouse RAW 264.7 cells to IC50 for Leishmania donovani LV9 intramacrophage amastigotes infected in mouse RAW 264.7 cells; type: functional; in short: as §1
[8] = Mixed-type inhibition of Trypanosoma brucei TryR assessed as enzyme-inhibitor complex using TS2 as substrate in presence of NADPH by Lineweaver-Burk plot analysis
In short: (§2)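 Recombinant T. brucei TryR activity was followed as NADPH consumption at 340 nm with TS2 concentration varied, at 0, 10 and 40 µM inhibitor. Inhibition type and inhibitor constant were derived from Lineweaver–Burk plots.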

[9] = Mixed-type inhibition of Trypanosoma brucei TryR assessed as enzyme-substrate-inhibitor complex using TS2 as substrate in presence of NADPH by Lineweaver-Burk plot analysis; in short: as §2
Trypanosoma brucei = assay: Inhibition of Trypanosoma brucei TryR using TS2 as substrate at 40 uM in presence of NADPH by spectrophotometric analysis
In short: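 Recombinant T. brucei TryR was screened with inhibitor at 40 µM in assay buffer containing 5% DMSO, at 40 or 100 µM TS2. Activity was followed as NADPH consumption at 340 nm and reported as percent inhibition against DMSO-matched controls.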

Structure (SMILES): Cl.Cl.NCCCNCCCCNC(=O)COn1nnc2ccccc21
- IC50 (Leishmania donovani [1]): > 100 µM
- IC50 [2]: 38.7 µM
- CC50 at 72 h [3]: > 100 µM
- IC50 (Leishmania donovani [4]): > 100 µM
- Ratio CC50/IC50 [5]: 3
- Ratio CC50/IC50 [6]: 9

Structure (SMILES): CC(C)(C)OC(=O)NCCCNC(=O)COn1nnc2ccccc21
- Ratio CC50/IC50 [7]: 2
- IC50 (Leishmania donovani [1]): 56.7 µM
- IC50 [2]: 28.8 µM
- CC50 at 72 h [3]: > 100 µM
- IC50 (Leishmania donovani [4]): > 100 µM
- Ratio CC50/IC50 [5]: 3

Structure (SMILES): Cl.Cl.Cl.NCCCNCCCCNCCCNC(=O)COn1nnc2ccccc21
- Ratio CC50/IC50 [7]: 3
- IC50 (Leishmania donovani [1]): 38.6 µM
- IC50 [2]: 13.8 µM
- CC50 at 72 h [3]: > 100 µM
- IC50 (Leishmania donovani [4]): 10.9 µM
- Ratio CC50/IC50 [5]: 7
- Ratio CC50/IC50 [6]: 9

Structure (SMILES): N=C(N)c1ccc(OCCCCCOc2ccc(C(=N)N)cc2)cc1 [PENTAMIDINE]
- IC50 [2]: 0.0021 µM
- CC50 at 72 h [3]: > 100 µM

Structure (SMILES): CC(C)(C)OC(=O)NCCCCN(CCCNC(=O)OC(C)(C)C)C(=O)COn1nnc2ccccc21
- Ratio CC50/IC50 [7]: 4
- IC50 (Leishmania donovani [1]): 3.1 µM
- IC50 [2]: 3.2 µM
- CC50 at 72 h [3]: 12.5 µM
- IC50 (Leishmania donovani [4]): 11.5 µM
- Ratio CC50/IC50 [5]: 4
- Ratio CC50/IC50 [6]: 1

Structure (SMILES): Cl.Cl.NCCCCN(CCCN)C(=O)COn1nnc2ccccc21
- Ratio CC50/IC50 [7]: 4
- IC50 (Leishmania donovani [1]): 23.4 µM
- IC50 [2]: 25.3 µM
- CC50 at 72 h [3]: > 100 µM
- IC50 (Leishmania donovani [4]): > 100 µM
- Ratio CC50/IC50 [5]: 4

Structure (SMILES): Cl.Cl.NCCCCNCCCNC(=O)COn1nnc2ccccc21
- Ki [8]: 6.7 µM
- IC50 (Leishmania donovani [1]): > 100 µM
- Ki [9]: 16.8 µM
- IC50 [2]: 72 µM
- CC50 at 72 h [3]: > 100 µM
- inhibition (Trypanosoma brucei): 80%
- IC50 (Leishmania donovani [4]): > 100 µM
- Ratio CC50/IC50 [5]: 1
- Ratio CC50/IC50 [6]: 1.5

Structure (SMILES): CC(C)(C)OC(=O)NCCCN(CCCCN(CCCNC(=O)COn1nnc2ccccc21)C(=O)OC(C)(C)C)C(=O)OC(C)(C)C
- Ratio CC50/IC50 [7]: 1
- IC50 (Leishmania donovani [1]): 34.7 µM
- IC50 [2]: 3.5 µM
- CC50 at 72 h [3]: 37.4 µM
- IC50 (Leishmania donovani [4]): 27 µM
- Ratio CC50/IC50 [5]: 10
- Ratio CC50/IC50 [6]: 1.4

Structure (SMILES): O=C(O)COn1nnc2ccccc21
- IC50 (Leishmania donovani [1]): > 100 µM
- IC50 [2]: > 100 µM
- CC50 at 72 h [3]: > 100 µM
- IC50 (Leishmania donovani [4]): > 100 µM

Structure (SMILES): NCCCCNCCCN [SPERMIDINE]
- IC50 (Leishmania donovani [1]): > 100 µM
- IC50 [2]: 3.3 µM
- CC50 at 72 h [3]: > 100 µM
- IC50 (Leishmania donovani [4]): 8.3 µM
- Ratio CC50/IC50 [5]: 29
- Ratio CC50/IC50 [6]: 12

Structure (SMILES): CC(C)(C)OC(=O)NCCCCNC(=O)COn1nnc2ccccc21
- IC50 (Leishmania donovani [1]): > 100 µM
- IC50 [2]: > 100 µM
- CC50 at 72 h [3]: > 100 µM
- IC50 (Leishmania donovani [4]): > 100 µM

Structure (SMILES): CCCCCCCCCCCCCCCCOP(=O)([O-])OCC[N+](C)(C)C [MILTEFOSINE]
- IC50 (Leishmania donovani [1]): 1.5 µM
- CC50 at 72 h [3]: > 100 µM
- IC50 (Leishmania donovani [4]): 1.9 µM

Structure (SMILES): Cl.NCCCNC(=O)COn1nnc2ccccc21
- Ratio CC50/IC50 [7]: 3
- IC50 (Leishmania donovani [1]): 29.5 µM
- IC50 [2]: > 100 µM
- CC50 at 72 h [3]: > 100 µM
- IC50 (Leishmania donovani [4]): > 100 µM

Structure (SMILES): Cl.NCCCCNC(=O)COn1nnc2ccccc21
- IC50 (Leishmania donovani [1]): > 100 µM
- IC50 [2]: 9.5 µM
- CC50 at 72 h [3]: > 100 µM
- IC50 (Leishmania donovani [4]): > 100 µM
- Ratio CC50/IC50 [5]: 11

Structure (SMILES): CC(C)(C)OC(=O)NCCCN(CCCCNC(=O)COn1nnc2ccccc21)C(=O)OC(C)(C)C
- Ratio CC50/IC50 [7]: 2
- IC50 (Leishmania donovani [1]): 41.4 µM
- IC50 [2]: 2 µM
- CC50 at 72 h [3]: > 100 µM
- IC50 (Leishmania donovani [4]): > 100 µM
- Ratio CC50/IC50 [5]: 50

Structure (SMILES): CC(C)(C)OC(=O)NCCCCN(CCCNC(=O)COn1nnc2ccccc21)C(=O)OC(C)(C)C
- Ratio CC50/IC50 [7]: 1
- IC50 (Leishmania donovani [1]): 67.8 µM
- IC50 [2]: 1.2 µM
- CC50 at 72 h [3]: > 100 µM
- IC50 (Leishmania donovani [4]): 60.5 µM
- Ratio CC50/IC50 [5]: 85
- Ratio CC50/IC50 [6]: 1.6
